Results gathered from unrelated publications.
Cell line: NCI-H23
Read-out: cell growth or viability

Compound | method | tested at | time | measurement | value
O=C(/C=C/c1ccc2ncn(CCCl)c(=O)c2c1)NO | SRB |  | 48 h | IC50 | 3.2 µM
CCCc1n(Cc2ccc3ccccc3n2)cc[n+]1Cc1ccc2ccccc2n1 | SRB |  |  | TGI | 15 µM
O=C(/C=C/c1ccc2ncn(Cc3ccccc3)c(=O)c2c1)NO | SRB |  | 48 h | IC50 | 1 µM
S=C([S][Au-][P+](CCCCCC[P+]([Au-][S]C(=S)n1cccn1)(c1ccccc1)c1ccccc1)(c1ccccc1)c1ccccc1)n1cccn1 | SRB |  |  | GI50 | 4.76 µM
COc1ccc(C(=O)/C=C/c2ccc3ccccc3c2)cc1S(N)(=O)=O | SRB | 10 µM |  | inhibition | 124%
COc1ccc(-c2ccc(-c3ccc(C(=N)N)nc3)s2)cc1Cl | SRB |  |  | GI50 | 1.8 µM
COc1ccc(C(=O)/C=C/c2cccc3ccccc23)cc1S(N)(=O)=O | SRB |  | 48 h | GI50 | 2.2 µM
O=C1Nc2ccccc2C1=NNc1nnc2n1N=C(c1ccccc1)CS2 | SRB | 10 µM |  | inhibition | 31%
COc1ccc(-c2ccc(-c3ccc(C(=N)N)nc3)s2)cc1 | SRB |  |  | GI50 | 1.84 µM
COc1ccc(C(=O)/C=C/c2cccc(Br)c2)cc1S(N)(=O)=O | SRB | 10 µM |  | inhibition | 166%
c1ccc(-c2n(Cc3ccc4ccccc4c3)cc[n+]2Cc2ccc3ccccc3c2)cc1 | SRB |  |  | TGI | 2.35 µM
CC/C(=C(\c1ccccc1)c1ccc(OCCN(C)C)cc1)c1ccccc1 | ATP luminescence |  | 72 h | EC90 | 18.3 µM
O=C1NC(=NCc2cccs2)S/C1=C\c1ccc2ncccc2c1 |  |  |  | IC50 | > 10 µM
COc1ccc(C(=O)/C=C/c2c(F)cccc2Cl)cc1S(N)(=O)=O | SRB | 10 µM |  | inhibition | 116%
CCc1n(Cc2ccc3ccccc3n2)cc[n+]1Cc1ccc2ccccc2n1 | SRB |  |  | GI50 | 0.257 µM
COc1ccc(C(=O)/C=C/c2ccc3c(c2)OCCO3)cc1S(N)(=O)=O | SRB | 10 µM |  | inhibition | 27%
CCCCc1n(Cc2ccc3ccccc3n2)cc[n+]1Cc1ccc2ccccc2n1 | SRB |  |  | TGI | 7.27 µM
